Type in all cases: functional, cell-based
One test deals with DU-145. In words: Cytotoxicity against human DU145 cells assessed as growth inhibition after 24 hrs by MTT assay. The settings on record: DU-145, 24 h. The gist of the method:
(§1)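 Exponentially growing cells (A549 lung CCL-185, DU145 prostate HTB-81, HeLa cervical CCL-2, MCF7 breast HTB-22) exposed to a range of compound concentrations for 24 h; viability read by MTT. 5-Fluorouracil served as positive control. IC50 taken as concentration giving 50% drop in cell number versus untreated control cultures.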

The subject of the next test is HeLa. Briefly: Cytotoxicity against human HeLa cells assessed as growth inhibition after 24 hrs by MTT assay. The gist of the method: as §1
A further test deals with A549. Briefly: Cytotoxicity against human A549 cells assessed as growth inhibition after 24 hrs by MTT assay. The settings on record: A549, 24 h. A digest of the protocol:
as §1

A further test has as its system MCF7. Briefly: Cytotoxicity against human MCF7 cells assessed as growth inhibition after 24 hrs by MTT assay. The settings on record: MCF7, 24 h. A digest of the protocol:
as §1

Take `O=C(O)C1=Cc2ccccc2OC1(OCc1cc(-c2ccc3ccccc3c2)no1)C(F)(F)F` (stereo unspecified): the IC50 in the test on DU-145 is 140 µM; in the test with HeLa, above 150 µM; in the test on A549, above 150 µM; in the test on MCF7, above 150 µM.

Turning to `CCOC(=O)C1=Cc2ccccc2OC1(OCc1cn(-c2ccc(C)cc2)nn1)C(F)(F)F` (stereo unspecified), the concentration for half-maximal inhibition (IC50) in the test on DU-145 came to 30.2 µM; in the test with HeLa, 25.1 µM; in the test on A549, 19.7 µM; in the test on MCF7, 26.7 µM.

In the case of `CCOC(=O)C1=Cc2ccccc2OC1(OCc1cn(-c2ccc([N+](=O)[O-])cc2)nn1)C(F)(F)F` (stereo unspecified), the IC50 with DU-145, in the test with HeLa, with A549 and in the test with MCF7 was above 150 µM each time.

`CCOC(=O)C1=Cc2ccccc2OC1(OCc1cn(-c2ccccc2)nn1)C(F)(F)F` (stereo unspecified): the IC50 with DU-145, in the test with HeLa, with A549 and in the test on MCF7 was above 150 µM each time.

In the case of `CCOC(=O)C1=Cc2ccccc2OC1(OCc1cn(-c2ccc(F)c(Cl)c2)nn1)C(F)(F)F` (stereo unspecified), the IC50 was determined as 21.5 µM in the test with DU-145, 22.7 µM in the test with HeLa, 26.3 µM in the test with A549 and 25.3 µM with MCF7.

On to `CCOC(=O)C1=Cc2ccccc2OC1(OCc1cn(-c2cccc(C(F)(F)F)c2)nn1)C(F)(F)F` (stereo unspecified), for which the IC50 in the test on DU-145, in the test on HeLa, in the test on A549 and with MCF7 was above 150 µM throughout.

`CCOC(=O)C1=Cc2ccccc2OC1(OCc1cn(-c2ccc(F)cc2)nn1)C(F)(F)F` (stereo unspecified): the IC50 in the test on DU-145 was determined as 8.9 µM; with HeLa, 8.4 µM; with A549 it was 7.3 µM; with MCF7, 9.1 µM.

`CCOC(=O)C1=Cc2ccccc2OC1(OCc1cn(-c2ccc(F)c([N+](=O)[O-])c2)nn1)C(F)(F)F` (stereo unspecified): the IC50 in the test with DU-145 was found to be 13.2 µM; in the test with HeLa it was 15.6 µM; with A549, 11.9 µM; in the test with MCF7, 16.2 µM.

For `CCOC(=O)C1=Cc2ccccc2OC1(OCc1cn(-c2cccc(OC)c2)nn1)C(F)(F)F` (stereo unspecified), the IC50 in the test with DU-145, in the test on HeLa, in the test with A549 and in the test with MCF7 was above 150 µM in each case.

For the compound `CCCCCCCCn1cc(COC2(C(F)(F)F)Oc3ccccc3C=C2C(=O)OCC)nn1` (stereo unspecified), the IC50 in the test on DU-145, in the test with HeLa, with A549 and in the test with MCF7 was above 150 µM throughout.

For the compound `CCOC(=O)C1=Cc2ccccc2OC1(OCc1cn(CC(=O)Nc2ccc(C)cc2)nn1)C(F)(F)F` (stereo unspecified), the IC50 is above 150 µM in the test with DU-145, 67.4 µM in the test on HeLa, 54.3 µM in the test with A549 and above 150 µM in the test on MCF7.

In the case of `CCOC(=O)C1=Cc2ccccc2OC1(OCc1cn(CC(=O)Nc2ccc(OC)cc2)nn1)C(F)(F)F` (stereo unspecified), the IC50 with DU-145 came out at 32.7 µM; in the test on HeLa, 31.9 µM; with A549, 29.4 µM; in the test on MCF7, 28.1 µM.

With `CCOC(=O)C1=Cc2ccccc2OC1(OCc1cn(CC(=O)Nc2cccc(Cl)c2)nn1)C(F)(F)F` (stereo unspecified), the IC50 was 10.1 µM in the test with DU-145, 12.3 µM with HeLa, 12.8 µM in the test with A549 and 11.6 µM in the test with MCF7.

For the compound `CCOC(=O)C1=Cc2ccccc2OC1(OCc1cn(CC(=O)Nc2cccc(F)c2)nn1)C(F)(F)F` (stereo unspecified), the IC50 with DU-145, in the test with HeLa, with A549 and in the test with MCF7 was above 150 µM each time.

As to `CCOC(=O)C1=Cc2ccccc2OC1(OCc1cn(CC(=O)Nc2ccccc2F)nn1)C(F)(F)F` (stereo unspecified), the IC50 with DU-145 worked out at 33.9 µM; in the test with HeLa, 49.9 µM; with A549, 50.1 µM; in the test on MCF7 it was 42.1 µM.

Take `CCOC(=O)C1=Cc2ccccc2OC1(OCc1cn(CC(=O)Nc2ccccc2Br)nn1)C(F)(F)F` (stereo unspecified): the IC50 with DU-145, in the test with HeLa, with A549 and in the test on MCF7 was above 150 µM throughout.

Regarding `CCOC(=O)C1=Cc2ccccc2OC1(OCc1cn(CC(=O)Nc2ccc(I)cc2Cl)nn1)C(F)(F)F` (stereo unspecified), the half-maximal inhibitory concentration (IC50) was 24.4 µM in the test with DU-145, 26.1 µM with HeLa, 22.3 µM with A549 and 28.1 µM in the test with MCF7.

For `CCOC(=O)C1=Cc2ccccc2OC1(OCc1cn(CC(=O)NC2CCCCC2)nn1)C(F)(F)F` (stereo unspecified), the IC50 in the test on DU-145 was 10.2 µM; with HeLa it was 11.4 µM; with A549, 9.9 µM; in the test with MCF7, 12.1 µM.

Take `CCOC(=O)C1=Cc2ccccc2OC1(OCc1cc(-c2ccc(F)cc2)no1)C(F)(F)F` (stereo unspecified): the half-maximal inhibitory concentration (IC50) in the test on DU-145 was 53.5 µM; in the test with HeLa, 42.3 µM; with A549, 35.5 µM; in the test with MCF7 it was 48.2 µM.

`CCOC(=O)C1=Cc2ccccc2OC1(OCc1cc(-c2cccc(C(F)(F)F)c2)no1)C(F)(F)F` (stereo unspecified): the IC50 with DU-145 was found to be 57.3 µM; in the test with HeLa it was 21.4 µM; in the test with A549, 48.6 µM; in the test with MCF7 it was 22.1 µM.

For `CCOC(=O)C1=Cc2ccccc2OC1(OCc1cc(-c2ccc3ccccc3c2)no1)C(F)(F)F` (stereo unspecified), the IC50 was 71.8 µM in the test with DU-145, above 150 µM with HeLa, above 150 µM in the test with A549 and 65.4 µM in the test with MCF7.

Regarding `CCOC(=O)C1=Cc2ccccc2OC1(OCc1cc(-c2ccc(C)cc2)no1)C(F)(F)F` (stereo unspecified), the half-inhibitory concentration (IC50) in the test on DU-145, in the test with HeLa, with A549 and in the test with MCF7 was above 150 µM in each case.

`CCOC(=O)C1=Cc2ccccc2OC1(OCc1cc(-c2ccc([N+](=O)[O-])cc2)no1)C(F)(F)F` (stereo unspecified): the IC50 in the test with DU-145, with HeLa, in the test with A549 and in the test with MCF7 was above 150 µM each time.

For `CCOC(=O)C1=Cc2ccccc2OC1(OCc1cc(-c2ccc(F)cc2F)no1)C(F)(F)F` (stereo unspecified), the concentration for half-maximal inhibition (IC50) in the test on DU-145, in the test on HeLa, in the test with A549 and with MCF7 was above 150 µM in each case.

As for `CCOC(=O)C1=Cc2ccccc2OC1(OCc1cc(-c2ccc(OC)cc2)no1)C(F)(F)F` (stereo unspecified), the IC50 with DU-145, with HeLa, with A549 and in the test on MCF7 was above 150 µM each time.

As for `CCOC(=O)C1=Cc2ccccc2OC1(OCc1cc(-c2ccc(Br)cc2)no1)C(F)(F)F` (stereo unspecified), the IC50 was 71.7 µM in the test with DU-145, 52.3 µM in the test on HeLa, above 150 µM in the test on A549 and above 150 µM in the test on MCF7.

`CCOC(=O)C1=Cc2ccccc2OC1(OCc1cc(-c2ccc(Cl)cc2)no1)C(F)(F)F` (stereo unspecified): the IC50 came to 18.2 µM in the test on DU-145, 12.3 µM in the test with HeLa, 19.1 µM with A549 and 18.2 µM in the test on MCF7.

Regarding `Cc1ccc(-c2cc(COC3(C(F)(F)F)Oc4ccccc4C=C3C(=O)O)on2)cc1` (stereo unspecified), the IC50 in the test on DU-145 came out at 41.4 µM; in the test with HeLa, 33.4 µM; with A549 it was 51.2 µM; with MCF7, 30.1 µM.

On to `O=C(O)C1=Cc2ccccc2OC1(OCc1cc(-c2ccc(F)cc2F)no1)C(F)(F)F` (stereo unspecified), for which the 50% inhibitory concentration (IC50) in the test with DU-145, in the test with HeLa, in the test with A549 and in the test on MCF7 was above 150 µM in each case.

Consider `O=C(O)C1=Cc2ccccc2OC1(OCc1cc(-c2ccc(F)cc2)no1)C(F)(F)F` (stereo unspecified), for which the IC50 with DU-145 was 168 µM; in the test with HeLa it was above 150 µM; with A549, above 150 µM; in the test on MCF7 it was 64.2 µM.

Take `O=C(O)C1=Cc2ccccc2OC1(OCc1cc(-c2cccc(C(F)(F)F)c2)no1)C(F)(F)F` (stereo unspecified): the IC50 was 155 µM with DU-145, above 150 µM in the test with HeLa, above 150 µM in the test with A549 and above 150 µM in the test with MCF7.

For the compound `COc1ccc(-c2cc(COC3(C(F)(F)F)Oc4ccccc4C=C3C(=O)O)on2)cc1` (stereo unspecified), the IC50 in the test with DU-145 was 42 µM; with HeLa, above 150 µM; in the test with A549, 36.2 µM; with MCF7, 35.2 µM.

With `O=C(O)C1=Cc2ccccc2OC1(OCc1cc(-c2ccc([N+](=O)[O-])cc2)no1)C(F)(F)F` (stereo unspecified), the IC50 in the test with DU-145 is 100 µM; with HeLa it was above 150 µM; in the test with A549, above 150 µM; with MCF7, above 150 µM.

With `O=c1[nH]cc(F)c(=O)[nH]1` [FLUOROURACIL], the IC50 with DU-145 is 1.9 µM; in the test with HeLa, 1.8 µM; in the test with A549, 1.9 µM; in the test with MCF7, 1.8 µM.

The values above are taken from ChEMBL document CHEMBL3232960, “Synthesis of novel 1,2,3-triazole/isoxazole functionalized 2H-Chromene derivatives and their cytotoxic activity” (Bioorg Med Chem Lett, 2014).
